In ChEMBL document CHEMBL1137388, “A novel class of potent nonglycosidic and nonpeptidic pan-selectin inhibitors” (2006):
Calls of active or inactive are those of the source. The calls are words filed in the database; no cut-off is given here.

Assays:
AEC = experiment: Viability of BAEC by Roche-XTT assay relative to control; type: functional, Bos taurus; design: concentration or dose not given beside the values
How it was run: (§1)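 XTT assay: metabolically active cells convert yellow tetrazolium XTT to orange formazan. Untreated control viability set to 100%. Cells were BAEC or MM6 as named in each line; MM6 tested at 100 µM.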

[1] = molecular target: T1, L-selectin (Homo sapiens) (UniProt P14151); experiment: Inhibition of sLex binding to L-selectin at 500 uM relative to control by glyco-ELISA assay
T1 sequence (whole entry): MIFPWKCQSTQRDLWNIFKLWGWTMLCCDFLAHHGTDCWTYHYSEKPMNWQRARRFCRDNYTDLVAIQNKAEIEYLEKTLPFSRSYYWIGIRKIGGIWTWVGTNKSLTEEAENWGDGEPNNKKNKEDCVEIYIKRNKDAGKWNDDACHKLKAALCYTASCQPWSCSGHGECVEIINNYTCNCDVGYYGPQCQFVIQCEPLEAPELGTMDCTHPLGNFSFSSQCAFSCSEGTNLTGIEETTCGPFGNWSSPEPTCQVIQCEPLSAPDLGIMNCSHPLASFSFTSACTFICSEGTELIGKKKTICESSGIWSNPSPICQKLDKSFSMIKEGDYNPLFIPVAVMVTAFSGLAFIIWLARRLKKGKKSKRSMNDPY
How it was run: (§2)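 Cell-free competitive binding assay. The named selectin is immobilized on microtiter plates, and compound plus sLex-tyrosine sulfate on biotinylated polyacrylamide are added. After incubation, bound ligand is detected by streptavidin-peroxidase, OD 414 nm, with empty-plate absorbance subtracted. Wells coated only with sLex define 0%; EDTA (blocks Ca2+-dependent binding) defines 100% inhibition.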

MONO-MAC-6 [2] = experiment: Viability of MM6 cells at 100 uM by Roche-XTT assay relative to control; type: functional, Homo sapiens; how it was run: as §1
[3] = Viability in ATP-lite assay relative to control; type: functional; design: concentration or dose not given beside the values
[4] = molecular target: T2, E-selectin (Homo sapiens) (UniProt P16581); experiment: Inhibition of sLex binding to E-selectin at 100 uM relative to control by glyco-ELISA assay; how it was run: as §2
T2 sequence (whole entry): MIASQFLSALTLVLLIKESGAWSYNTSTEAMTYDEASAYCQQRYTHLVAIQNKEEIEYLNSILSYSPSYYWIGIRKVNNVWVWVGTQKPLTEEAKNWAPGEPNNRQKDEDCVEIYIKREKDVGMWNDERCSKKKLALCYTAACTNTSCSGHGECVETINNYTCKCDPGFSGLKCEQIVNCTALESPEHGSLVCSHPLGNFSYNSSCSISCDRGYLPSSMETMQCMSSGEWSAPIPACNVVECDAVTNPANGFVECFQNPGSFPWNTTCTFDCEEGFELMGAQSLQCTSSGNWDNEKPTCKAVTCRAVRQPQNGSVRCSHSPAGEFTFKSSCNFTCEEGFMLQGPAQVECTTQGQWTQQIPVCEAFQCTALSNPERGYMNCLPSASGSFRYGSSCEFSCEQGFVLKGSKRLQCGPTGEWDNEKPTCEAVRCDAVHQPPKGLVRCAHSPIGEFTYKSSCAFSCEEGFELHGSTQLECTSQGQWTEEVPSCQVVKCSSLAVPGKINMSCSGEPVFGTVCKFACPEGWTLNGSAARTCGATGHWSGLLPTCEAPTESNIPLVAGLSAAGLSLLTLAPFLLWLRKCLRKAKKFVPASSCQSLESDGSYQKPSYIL

[5] = Inhibition of MM6 cell adhesion to BAEC at 100 uM relative to control by static assay; type: functional
How it was run: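 BAEC monolayers (passage 1-3, 7 days after seeding) stimulated with 20 ng/mL TNFα for 4 or 16 h, test agent in DMSO or vehicle for 20 min at 37 °C/5% CO2. After washing, leukocytes added at 1 × 10^6 cells/mL for 30 min at 37 °C. Non-adherent cells washed off, adherent cells counted microscopically. TNFα-stimulated adhesion set to 100%. Single concentration, 100 µM.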

[6] = molecular target: T3, P-selectin (Homo sapiens) (UniProt P16109); experiment: Inhibition of sLex binding to P-selectin at 500 uM relative to control by glyco-ELISA assay; how it was run: as §2
T3 sequence (whole entry): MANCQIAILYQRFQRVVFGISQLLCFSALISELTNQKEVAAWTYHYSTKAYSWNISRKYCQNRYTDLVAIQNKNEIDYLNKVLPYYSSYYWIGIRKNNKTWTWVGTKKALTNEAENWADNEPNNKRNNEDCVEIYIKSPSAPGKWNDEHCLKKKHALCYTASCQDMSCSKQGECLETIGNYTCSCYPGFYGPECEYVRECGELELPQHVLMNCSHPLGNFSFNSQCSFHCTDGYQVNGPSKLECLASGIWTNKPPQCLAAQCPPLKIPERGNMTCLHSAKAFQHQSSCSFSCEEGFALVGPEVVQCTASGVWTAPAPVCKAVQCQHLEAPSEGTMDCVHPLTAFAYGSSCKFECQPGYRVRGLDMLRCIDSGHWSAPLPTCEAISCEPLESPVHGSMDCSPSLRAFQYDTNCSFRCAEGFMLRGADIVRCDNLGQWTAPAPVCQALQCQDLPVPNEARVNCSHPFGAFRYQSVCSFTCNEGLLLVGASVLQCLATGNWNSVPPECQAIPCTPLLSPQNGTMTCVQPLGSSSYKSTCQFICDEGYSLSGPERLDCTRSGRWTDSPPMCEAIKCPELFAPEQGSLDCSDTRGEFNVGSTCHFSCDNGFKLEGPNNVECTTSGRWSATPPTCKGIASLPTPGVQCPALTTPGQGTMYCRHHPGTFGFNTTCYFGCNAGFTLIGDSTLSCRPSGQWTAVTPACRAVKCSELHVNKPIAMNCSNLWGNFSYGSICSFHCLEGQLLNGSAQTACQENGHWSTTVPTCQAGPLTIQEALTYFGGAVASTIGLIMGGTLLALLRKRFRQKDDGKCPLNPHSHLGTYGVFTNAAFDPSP

MONO-MAC-6 [7] = experiment: Viability of MM6 cells at 50 uM by Roche-XTT assay relative to control; type: functional, Homo sapiens
[8] = molecular target: T2, E-selectin (Homo sapiens); experiment: Inhibition of sLex binding to E-selectin at 500 uM relative to control by glyco-ELISA assay; how it was run: as §2
Mus musculus [9] = experiment: Reduction in proteose peptone-induced PMN extravasation in C57BL/J mouse peritonitis model at 100 mg/kg; type: functional, organism-based; design: dose 100 mg/kg
[10] = molecular target: T1, L-selectin (Homo sapiens); experiment: Inhibition of sLex binding to L-selectin at 100 uM relative to control by glyco-ELISA assay; how it was run: as §2
Mus musculus [11] = experiment: Reduction in proteose peptone-induced PMN extravasation in C57BL/J mouse peritonitis model at 50 mg/kg, ip; type: functional; design: scale not given: the % may be the effect or the level left; details: route intraperitoneal
How it was run: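 Male C57BL/6 mice received 100 µL of a 50 mg/mL compound suspension in corn oil ip, or vehicle, then 1 h later 3 mL of 3% proteose peptone ip. Peritoneal leukocytes were lavaged at 6 h with cold HBSS/5 mM EDTA and stained with PE-conjugated anti-PMN, MOMA-2 and anti-CD2 antibodies. Cells were classified by scatter and fluorescence. Mean ± SEM, n = 4.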

[12] = molecular target: T3, P-selectin (Homo sapiens); experiment: Inhibition of sLex binding to P-selectin at 100 uM relative to control by glyco-ELISA assay; how it was run: as §2

Compound | Activity (AEC) [%] | inhibition [1] [%] | Activity (MONO-MAC-6 [2]) [%] | Activity [3] [%] | inhibition [4] [%] | inhibition at 100 µM [5] [%] | inhibition [6] [%] | other results
CCCCCCCCCCOc1cccc(OCCCCCC(=O)N(Cc2ccc(C(=O)O)cc2)c2cccc(C(=O)O)c2)c1 | 20 | 103 | 101 | 4 | 42 | 70 | 103 | –
CCCCCCCCCCOc1cccc(OCCCCCCON=C(c2ccc(C(=O)O)cc2)c2ccc(C(=O)O)cc2)c1 | 40 | – | – | – | – | 67 | – | Activity (MONO-MAC-6 [7]): 12%
CCCCCCCCCCOc1cccc(OCCCCCC(=O)N(Cc2ccc(C(=O)OC)cc2)c2cccc(C(=O)OC)c2)c1 | 99 | 86 | 98 | 62 | 18 | 45 | 79 | –
CCCCCCCCCCOc1cc(OCCCCCCCCCC)cc(OCCCCCC(=O)N(c2ccc(C(=O)OC)cc2)c2ccc(C(=O)OC)c(C(=O)OC)c2)c1 | 90 | 95 | 50 | 58 | – | 115 | 90 | inhibition [8]: 73%
O=C(O)c1ccc(N(C(=O)CCCCCBr)c2ccc(C(=O)O)cc2)cc1 | – | 6 | – | – | 5 | 4 | 12 | –
CCCCCCCCCCOc1cc(OCCCCCCCCCC)cc(OCCCCCC(=O)N(Cc2ccc(C(=O)O)cc2)c2cccc(C(=O)O)c2)c1 | 46 | 92 | 11 | 0 | 43 | 82 | 95 | –
CC(=O)N[C@H]1[C@H]([C@H](O)[C@H](O)CO)O[C@@](O[C@H]2[C@@H](O)[C@@H](CO)O[C@@H](O[C@@H]([C@H](O[C@@H]3O[C@@H](C)[C@@H](O)[C@@H](O)[C@@H]3O)[C@H](C=O)NC(C)=O)[C@H](O)CO)[C@@H]2O)(C(=O)O)C[C@@H]1O [SIALYL LEWIS X] | – | – | – | – | – | 41 | – | Activity (Mus musculus [9]): inactive
CCCCCCCCCCOc1cccc(OCCCCCC(=O)N(Cc2ccc(C(=O)O)cc2)c2ccc(C(=O)O)cc2)c1 | 100 | – | – | – | – | 93 | – | –
CCCCCCCCCCOc1cc(OCCCCCCCCCC)cc(OCCCCCC(=O)N(c2ccc(C(=O)O)cc2)c2cccc(C(=O)O)c2)c1 | – | 53 | – | – | – | – | 58 | –
CCCCCCCCCCOc1cc(OCCCCCCCCCC)cc(OCCCCCCN(c2ccc(C(=O)O)cc2)c2ccc(C(=O)O)cc2)c1 | 102 | 82 | 112 | 77 | 94 | 107 | 81 | inhibition [10]: 41%; Activity (Mus musculus [11]): 44%; inhibition [12]: 35%
CCCCCCCCCCOc1cc(OCCCCCCCCCC)cc(OCCCCCC(=O)N(Cc2ccc(C(=O)OC)cc2)c2ccc(C(=O)OC)cc2)c1 | – | 26 | – | – | – | 26 | 27 | –
CCCCCCCCCCOc1cc(OCCCCCCCCCC)cc(OCCCCCC(=O)N(c2ccc(C(=O)OC)cc2)c2ccc(C(=O)OC)cc2)c1 | – | 16 | – | – | – | 10 | 16 | inhibition [8]: 5%
CCCCCCCCCCOc1cc(OCCCCCCCCCC)cc(OCCCCCCO/N=C(/c2ccc(C(=O)O)cc2)c2cccc(C(=O)O)c2)c1 | – | 50 | – | – | – | 100 | 34 | –
CCCCCCCCCCOc1cc(OCCCCCCCCCC)cc(OCCCCCCN(Cc2ccc(C(=O)O)cc2)c2ccc(C(=O)O)cc2)c1 | – | – | 10 | – | – | 100 | – | –
O=C(O)c1ccc(N(C(=O)CCCCCBr)c2cccc(C(=O)O)c2)cc1 | 75 | 5 | – | – | – | 2 | 19 | –
CCCCCCCCCCOc1cc(OCCCCCCCCCC)cc(OCCCCCCON=C(c2ccc(Cl)cc2)c2ccc(Cl)cc2)c1 | – | 5 | – | – | 2 | 24 | 2 | –
CCCCCCCCCCOc1cccc(OCCCCCC(=O)N(Cc2ccc(C(=O)OC)cc2)c2ccc(C(=O)OC)cc2)c1 | – | 75 | 80 | 68 | 65 | 26 | 78 | –
CCCCCCCCCCOc1cc(OCCCCCCCCCC)cc(OCCCCCCN(Cc2ccc(C(=O)OC)cc2)c2ccc(C(=O)OC)cc2)c1 | 111 | – | 5 | – | – | 61 | – | –
CCCCCCCCCCOc1cc(OCCCCCCCCCC)cc(OCCCCCC(=O)N(Cc2ccc(C(=O)O)cc2)c2ccc(C(=O)O)cc2)c1 | 36 | 50 | – | – | – | 56 | 49 | –
CCCCCCCCCCOc1cc(OCCCCCCCCCC)cc(OCCCCCCON=C(c2ccc(C(=O)O)cc2)c2ccc(C(=O)O)cc2)c1 | 110 | 6 | 84 | – | – | 90 | 2 | –
